Measured values published in ChEMBL document CHEMBL4177600, “Identification of novel PI3K inhibitors through a scaffold hopping strategy” (Bioorg Med Chem Lett, 2017).
pEC50, pKi: −log10 of the molar value. ≈ marks a conversion by molar mass, not a printed value.

Key:
[1] = target: Serine/threonine-protein kinase Chk2 (Homo sapiens) (UniProt O96017); assay: Inhibition of CHK2 (unknown origin) at 1 uM relative to control
Procedure, shortened: (§1)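 Kinase panel of 24 enzymes, each tested at 1 µM; percent inhibition reported as the average of two independent data points.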

[2] = target: T1, Serine/threonine-protein kinase Sgk1 (Homo sapiens) (UniProt O00141); assay: Inhibition of recombinant human N-terminal GST-tagged SGK1 (M1 to L431 residues) expressed in baculovirus infected Sf9 cells at 1 uM using GSK3-derived peptide as substrate by filter binding method relative to control; procedure, shortened: as §1
T1 sequence (whole entry): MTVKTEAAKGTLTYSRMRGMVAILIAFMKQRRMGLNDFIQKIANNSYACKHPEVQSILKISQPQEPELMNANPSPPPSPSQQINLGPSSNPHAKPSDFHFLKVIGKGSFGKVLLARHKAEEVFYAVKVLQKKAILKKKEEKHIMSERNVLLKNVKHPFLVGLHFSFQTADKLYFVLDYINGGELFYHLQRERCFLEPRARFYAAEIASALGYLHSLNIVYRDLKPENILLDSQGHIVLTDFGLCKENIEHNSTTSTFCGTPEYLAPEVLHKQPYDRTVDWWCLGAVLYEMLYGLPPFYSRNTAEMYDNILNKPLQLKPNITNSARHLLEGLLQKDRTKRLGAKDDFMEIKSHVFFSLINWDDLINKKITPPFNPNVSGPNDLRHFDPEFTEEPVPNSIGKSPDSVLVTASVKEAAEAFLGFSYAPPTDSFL

[3] = tested on: Serine/threonine-protein kinase B-raf (Homo sapiens), P15056 [V600E]; assay: Inhibition of recombinant human N-terminal GST/HIS6-tagged BRAF V600E mutant (Q417 to H766 residues) expressed in Sf9 insect cells at 1 uM using MEK1-KM as substrate by fliter binding assay relative to control; procedure, shortened: as §1
[4] = target: Focal adhesion kinase 1 (Homo sapiens) (UniProt Q05397); assay: Inhibition of human FAK at 1 uM relative to control; procedure, shortened: as §1
[5] = target: PI3-kinase p110-delta/p85-alpha (Homo sapiens, UniProt O00329); assay: Inhibition of recombinant human full-length N-terminal His6-tagged p110delta/human full-length p85alpha expressed in baculovirus infected Sf21 insect cells using PIP2 as substrate by HTRF assay; conditions: read-out: Ki(app)
PI3K p110 beta/p85 alpha = PI3K p110 beta/p85 alpha (Homo sapiens, UniProt P42338); assay: Inhibition of p110beta/85alpha (unknown origin) using PIP2 as substrate by HTRF assay; format: protein-complex assay; conditions: read-out: Ki(app)
[6] = target: Proto-oncogene tyrosine-protein kinase Src (Homo sapiens) (UniProt P12931); assay: Inhibition of human SRC at 1 uM using poly(Glu,Tyr)4:1 as substrate by filter binding method relative to control; procedure, shortened: as §1
[7] = Permeability of the compound at 300 uL after 5 hrs by PAMPA; format: ADME; conditions: read-out: permeability
Procedure, shortened: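 Pre-coated PAMPA plates with a tri-layer phospholipid membrane. Donor held compound in PBS at the highest concentration soluble in PBS; acceptor was PBS. Incubated 5 h at room temperature, with propranolol and sorafenib (10 µM) as high and low permeability controls. Donor and acceptor concentrations measured by LC-MS/MS; Pe (10^-6 cm/s) calculated from acceptor/equilibrium concentrations, 0.3 cm² area and well volumes.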

[8] = target: Hepatocyte growth factor receptor (Homo sapiens) (UniProt P08581); assay: Inhibition of recombinant human N-terminal GST/His6-tagged MET (K956 to S1390 residues) expressed in Sf9 insect cells at 1 uM using TRK-C-derived peptide as substrate by filter binding method relative to control
Procedure, shortened: (§2)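 Single-point screen at 1 µM in a 24-kinase panel run externally; each value is the average of two independent data points. The detailed assay conditions are given only on the provider's site.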

[9] = Kinetic solubility of the compound in phosphate buffered saline at pH 7.4 at 1 to 2 mg measured after 24 hrs by HPLC analysis; format: physicochemical; conditions: read-out: Kinetic_solubility
Procedure, shortened: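 Solid compound (1–2 mg) in 1 mL PBS, pH 7.4, inverted in test tubes for 24 h. Samples centrifuged, supernatant analysed by HPLC with diode-array detection, with peak area compared to a standard of known concentration. LC-MS/MS used when UV signal was too low or the chromophore poor. Reported in µM.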

[10] = target: Mast/stem cell growth factor receptor Kit (Homo sapiens) (UniProt P10721); assay: Inhibition of recombinant human N-terminal GST/His6-tagged KIT (T544 to V976 residues) expressed in Sf9 insect cells at 1 uM using TRK-C-derived peptide as substrate by filter binding method relative to control; procedure, shortened: as §1
CYP2C9 = CYP2C9 (Homo sapiens, UniProt P11712); assay: Inhibition of CYP2C9 (unknown origin) at 10 uM relative to control; format: ADME
Procedure, shortened: (§3)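 CYP1A2, 2C9, 2C19, 2D6 and 3A4 inhibition measured at 10 µM test compound in duplicate; percent inhibition reported.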

CYP2D6 = CYP2D6 (Homo sapiens, UniProt P10635); assay: Inhibition of CYP2D6 (unknown origin) at 10 uM relative to control; format: ADME; procedure, shortened: as §3
CYP1A2 = target: T2, CYP1A2 (Homo sapiens, UniProt P05177); assay: Inhibition of CYP1A2 (unknown origin) at 10 uM relative to control; format: ADME; procedure, shortened: as §3
T2 sequence (P05177 whole entry): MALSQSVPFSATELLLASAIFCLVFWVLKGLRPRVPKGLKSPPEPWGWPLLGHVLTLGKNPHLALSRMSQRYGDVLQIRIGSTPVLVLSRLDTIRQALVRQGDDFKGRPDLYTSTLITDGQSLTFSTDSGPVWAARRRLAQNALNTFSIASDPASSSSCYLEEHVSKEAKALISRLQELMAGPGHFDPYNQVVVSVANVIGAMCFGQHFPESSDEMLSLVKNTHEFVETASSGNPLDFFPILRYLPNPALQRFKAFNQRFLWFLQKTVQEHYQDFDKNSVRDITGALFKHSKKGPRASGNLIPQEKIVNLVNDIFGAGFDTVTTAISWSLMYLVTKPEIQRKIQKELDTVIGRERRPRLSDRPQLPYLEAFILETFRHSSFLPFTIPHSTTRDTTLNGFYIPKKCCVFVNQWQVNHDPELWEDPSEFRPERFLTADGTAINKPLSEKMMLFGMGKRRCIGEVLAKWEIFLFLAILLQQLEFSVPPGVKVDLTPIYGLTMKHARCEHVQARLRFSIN

[11] = target: Serine/threonine-protein kinase PAK 1 (Homo sapiens) (UniProt Q13153); assay: Inhibition of recombinant human N-terminal GST/His6-tagged PAK1 (M1 to H545 residues) expressed in Sf9 insect cells at 1 uM using tetra(LRRWSLG) as substrate by filter binding method relative to control; procedure, shortened: as §2
CYP3A4 = CYP3A4 (Homo sapiens, UniProt P08684); assay: Inhibition of CYP3A4 (unknown origin) at 10 uM relative to control; format: ADME; procedure, shortened: as §3
[12] = Inhibition of PI3K in serum-stimulated human U2OS cells assessed as decrease in AKT1 phosphorylation at S473 by C-ELISA; format: cell-based
Procedure, shortened: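 U2OS osteosarcoma cells grown in 0.1% FBS, then serum-stimulated; endogenous phospho-Akt1 (Ser473) quantified by cell ELISA with chemiluminescent substrate. EC50 from sigmoid dose-response fit; two independent experiments in duplicate.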

Mast/stem cell growth factor receptor Kit (Homo sapiens), sequence (P10721 whole entry, the tested form may be a part): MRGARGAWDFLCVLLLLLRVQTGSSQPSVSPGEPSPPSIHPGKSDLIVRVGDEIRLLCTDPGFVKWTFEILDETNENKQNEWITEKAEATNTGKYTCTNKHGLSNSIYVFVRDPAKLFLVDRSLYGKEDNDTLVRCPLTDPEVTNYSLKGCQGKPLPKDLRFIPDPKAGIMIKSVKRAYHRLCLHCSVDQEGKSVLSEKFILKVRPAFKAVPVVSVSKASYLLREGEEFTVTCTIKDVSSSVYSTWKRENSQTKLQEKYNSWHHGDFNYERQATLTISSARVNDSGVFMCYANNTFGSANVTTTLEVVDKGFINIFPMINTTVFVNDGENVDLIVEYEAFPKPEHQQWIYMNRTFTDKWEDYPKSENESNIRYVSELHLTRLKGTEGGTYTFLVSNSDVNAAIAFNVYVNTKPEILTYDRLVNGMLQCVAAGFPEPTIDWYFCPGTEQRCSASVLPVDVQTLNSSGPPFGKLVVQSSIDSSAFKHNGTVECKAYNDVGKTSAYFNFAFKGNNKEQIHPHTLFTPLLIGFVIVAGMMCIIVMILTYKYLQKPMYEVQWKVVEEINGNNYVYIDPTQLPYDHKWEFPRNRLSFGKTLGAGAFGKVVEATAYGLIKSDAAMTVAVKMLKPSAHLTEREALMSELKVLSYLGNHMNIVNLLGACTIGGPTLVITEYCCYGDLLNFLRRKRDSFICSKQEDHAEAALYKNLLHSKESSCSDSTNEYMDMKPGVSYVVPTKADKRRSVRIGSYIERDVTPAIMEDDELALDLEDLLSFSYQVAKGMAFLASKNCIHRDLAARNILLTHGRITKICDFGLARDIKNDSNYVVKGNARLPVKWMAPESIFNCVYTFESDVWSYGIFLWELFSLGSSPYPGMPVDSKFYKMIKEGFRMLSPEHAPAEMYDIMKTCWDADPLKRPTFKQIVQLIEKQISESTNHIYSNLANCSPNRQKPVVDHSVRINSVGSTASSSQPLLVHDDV
CYP2C9, sequence (P11712 whole entry): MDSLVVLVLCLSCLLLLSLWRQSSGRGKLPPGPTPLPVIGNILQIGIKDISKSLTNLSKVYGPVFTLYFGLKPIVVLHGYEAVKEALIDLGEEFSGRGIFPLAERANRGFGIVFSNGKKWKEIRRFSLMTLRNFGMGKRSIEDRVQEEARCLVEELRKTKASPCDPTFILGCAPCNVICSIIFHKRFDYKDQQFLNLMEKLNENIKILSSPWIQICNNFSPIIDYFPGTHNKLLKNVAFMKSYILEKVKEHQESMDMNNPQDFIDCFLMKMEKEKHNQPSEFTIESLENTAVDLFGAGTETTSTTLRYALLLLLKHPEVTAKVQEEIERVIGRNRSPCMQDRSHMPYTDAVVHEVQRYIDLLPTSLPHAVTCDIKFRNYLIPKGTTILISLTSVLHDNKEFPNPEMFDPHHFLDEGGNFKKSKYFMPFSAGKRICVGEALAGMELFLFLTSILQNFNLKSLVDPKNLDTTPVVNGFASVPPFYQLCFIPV
Hepatocyte growth factor receptor (Homo sapiens), sequence (P08581 whole entry, the tested form may be a part): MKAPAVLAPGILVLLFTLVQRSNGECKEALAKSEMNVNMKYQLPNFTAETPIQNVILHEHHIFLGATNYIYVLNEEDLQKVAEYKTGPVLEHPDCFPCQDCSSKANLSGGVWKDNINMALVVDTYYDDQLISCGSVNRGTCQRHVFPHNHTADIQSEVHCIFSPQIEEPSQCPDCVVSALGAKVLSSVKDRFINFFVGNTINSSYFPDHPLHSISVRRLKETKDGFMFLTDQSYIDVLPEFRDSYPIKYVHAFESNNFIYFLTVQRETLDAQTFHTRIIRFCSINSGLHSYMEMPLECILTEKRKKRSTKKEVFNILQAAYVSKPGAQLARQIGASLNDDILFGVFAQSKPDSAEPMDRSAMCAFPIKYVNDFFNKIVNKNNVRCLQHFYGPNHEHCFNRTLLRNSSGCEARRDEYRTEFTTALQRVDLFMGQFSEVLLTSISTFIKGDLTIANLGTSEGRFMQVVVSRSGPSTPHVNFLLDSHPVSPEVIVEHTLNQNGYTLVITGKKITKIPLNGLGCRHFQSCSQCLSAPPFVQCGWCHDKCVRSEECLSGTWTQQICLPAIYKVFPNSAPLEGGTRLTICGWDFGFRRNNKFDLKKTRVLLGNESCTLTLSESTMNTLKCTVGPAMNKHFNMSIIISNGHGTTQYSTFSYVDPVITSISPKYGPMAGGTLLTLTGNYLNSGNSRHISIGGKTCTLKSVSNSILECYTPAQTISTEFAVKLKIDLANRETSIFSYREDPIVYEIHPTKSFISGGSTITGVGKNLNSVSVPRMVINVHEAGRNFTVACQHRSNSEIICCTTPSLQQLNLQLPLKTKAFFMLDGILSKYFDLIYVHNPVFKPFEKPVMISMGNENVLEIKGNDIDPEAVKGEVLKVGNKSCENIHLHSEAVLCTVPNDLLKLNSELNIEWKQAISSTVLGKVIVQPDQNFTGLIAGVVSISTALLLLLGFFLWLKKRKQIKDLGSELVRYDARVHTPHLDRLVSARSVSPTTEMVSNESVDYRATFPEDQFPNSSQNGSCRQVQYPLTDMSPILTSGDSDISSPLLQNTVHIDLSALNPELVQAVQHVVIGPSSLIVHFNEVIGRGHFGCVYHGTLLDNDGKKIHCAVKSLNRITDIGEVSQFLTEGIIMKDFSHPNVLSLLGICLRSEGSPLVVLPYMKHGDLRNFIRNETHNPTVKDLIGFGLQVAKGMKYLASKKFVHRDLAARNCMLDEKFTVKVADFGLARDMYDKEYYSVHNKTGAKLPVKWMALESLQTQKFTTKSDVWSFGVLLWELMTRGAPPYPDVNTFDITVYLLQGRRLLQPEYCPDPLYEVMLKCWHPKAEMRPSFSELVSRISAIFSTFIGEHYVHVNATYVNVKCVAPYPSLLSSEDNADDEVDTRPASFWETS
Proto-oncogene tyrosine-protein kinase Src (Homo sapiens), sequence (P12931 2-536 limits assumed): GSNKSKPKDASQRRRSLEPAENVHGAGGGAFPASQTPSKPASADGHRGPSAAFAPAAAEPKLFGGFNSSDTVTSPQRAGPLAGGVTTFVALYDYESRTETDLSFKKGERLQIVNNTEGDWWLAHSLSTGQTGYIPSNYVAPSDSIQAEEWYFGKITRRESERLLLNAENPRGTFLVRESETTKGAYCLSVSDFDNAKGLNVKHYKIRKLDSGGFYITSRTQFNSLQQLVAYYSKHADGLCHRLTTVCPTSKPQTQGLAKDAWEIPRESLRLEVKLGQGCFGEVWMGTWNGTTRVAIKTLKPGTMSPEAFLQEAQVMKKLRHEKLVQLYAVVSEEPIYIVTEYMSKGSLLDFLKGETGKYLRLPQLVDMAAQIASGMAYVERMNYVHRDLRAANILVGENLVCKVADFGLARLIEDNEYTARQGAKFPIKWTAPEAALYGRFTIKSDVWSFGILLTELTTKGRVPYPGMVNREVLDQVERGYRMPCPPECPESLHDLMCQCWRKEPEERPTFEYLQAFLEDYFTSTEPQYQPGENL
Serine/threonine-protein kinase Chk2 (Homo sapiens), sequence (O96017 whole entry): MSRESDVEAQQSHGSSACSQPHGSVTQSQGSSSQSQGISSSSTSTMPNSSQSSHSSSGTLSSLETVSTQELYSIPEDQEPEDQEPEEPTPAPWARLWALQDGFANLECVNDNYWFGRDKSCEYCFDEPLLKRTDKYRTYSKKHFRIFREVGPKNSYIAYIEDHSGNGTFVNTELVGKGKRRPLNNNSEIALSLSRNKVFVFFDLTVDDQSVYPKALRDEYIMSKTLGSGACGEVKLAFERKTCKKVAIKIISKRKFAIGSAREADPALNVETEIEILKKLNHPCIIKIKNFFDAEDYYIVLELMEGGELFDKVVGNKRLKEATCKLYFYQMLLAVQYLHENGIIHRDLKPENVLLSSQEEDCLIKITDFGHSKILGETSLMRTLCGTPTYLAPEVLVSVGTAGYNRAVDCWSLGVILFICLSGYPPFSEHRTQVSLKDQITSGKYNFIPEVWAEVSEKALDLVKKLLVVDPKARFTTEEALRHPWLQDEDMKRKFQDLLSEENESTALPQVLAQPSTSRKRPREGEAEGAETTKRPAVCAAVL
CYP2D6, sequence (P10635 whole entry): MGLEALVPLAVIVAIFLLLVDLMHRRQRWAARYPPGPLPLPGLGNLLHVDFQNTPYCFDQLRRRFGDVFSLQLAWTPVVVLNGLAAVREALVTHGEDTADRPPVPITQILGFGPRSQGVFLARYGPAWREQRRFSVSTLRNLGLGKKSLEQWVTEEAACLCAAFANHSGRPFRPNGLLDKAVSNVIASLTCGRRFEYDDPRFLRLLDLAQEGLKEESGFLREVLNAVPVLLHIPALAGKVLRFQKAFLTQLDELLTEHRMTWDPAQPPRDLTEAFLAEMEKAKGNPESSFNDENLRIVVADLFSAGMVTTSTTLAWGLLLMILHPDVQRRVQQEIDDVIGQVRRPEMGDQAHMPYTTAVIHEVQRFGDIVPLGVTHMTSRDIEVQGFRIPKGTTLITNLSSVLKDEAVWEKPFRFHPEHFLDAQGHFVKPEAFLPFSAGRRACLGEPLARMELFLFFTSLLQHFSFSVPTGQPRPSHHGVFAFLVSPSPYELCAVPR
Serine/threonine-protein kinase PAK 1 (Homo sapiens), sequence (Q13153 whole entry, the tested form may be a part): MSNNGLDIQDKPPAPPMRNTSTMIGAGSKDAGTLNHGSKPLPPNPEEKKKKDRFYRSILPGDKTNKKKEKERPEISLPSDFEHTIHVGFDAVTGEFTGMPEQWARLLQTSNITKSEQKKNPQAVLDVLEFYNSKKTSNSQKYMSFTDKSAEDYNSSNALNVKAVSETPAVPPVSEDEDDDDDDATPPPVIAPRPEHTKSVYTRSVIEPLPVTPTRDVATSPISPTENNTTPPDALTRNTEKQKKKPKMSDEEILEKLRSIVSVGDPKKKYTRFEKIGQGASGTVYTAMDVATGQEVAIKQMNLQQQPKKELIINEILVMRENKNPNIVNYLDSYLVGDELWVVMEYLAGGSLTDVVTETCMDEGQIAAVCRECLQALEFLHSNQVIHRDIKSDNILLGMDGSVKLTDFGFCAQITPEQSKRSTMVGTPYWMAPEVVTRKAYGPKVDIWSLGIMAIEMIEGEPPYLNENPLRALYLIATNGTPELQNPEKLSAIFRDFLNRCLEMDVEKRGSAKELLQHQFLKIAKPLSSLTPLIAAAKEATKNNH

inhibition [1] [%]	inhibition [2] [%]	inhibition [3] [%]	inhibition [4] [%]	pKi [5]	pKi (PI3K p110 beta/p85 alpha)	inhibition [6] [%]	Papp at 5 h [7] [nm/s]	inhibition [8] [%]	solubility kinetic at 24 h [9] [µM]	inhibition [10] [%]	inhibition at 10 µM (CYP2C9) [%]	inhibition at 10 µM (CYP2D6) [%]	inhibition at 10 µM (CYP1A2) [%]	inhibition [11] [%]	inhibition at 10 µM (CYP3A4) [%]	pEC50 [12]	Compound
< 25	< 25	< 25	< 25	7.75	6.41	< 25	35.4	< 25	10 (≈ 4.75 µg/mL)	< 25	< 25	< 25	< 25	< 25	< 25	7.28	CS(=O)(=O)N1CCN(Cc2cn3nc(-c4cnc(N)nc4)nc(N4CCOCC4)c3n2)CC1
< 25	< 25	< 25	< 25	8.20		< 25	19.2	< 25	100 (≈ 47.5 µg/mL)	< 25	< 25	< 25	< 25	< 25	< 25	7.06	CS(=O)(=O)N1CCN(Cc2nc3c(N4CCOCC4)nc(-c4cnc(N)nc4)cn3n2)CC1
< 25	< 25	< 25	< 25	8.15	7.31	< 25	9.3	< 25	10 (≈ 4.74 µg/mL)	< 25	< 25	< 25	< 25	< 25	< 25	7.52	CS(=O)(=O)N1CCN(Cc2cc3c(N4CCOCC4)nc(-c4cnc(N)nc4)cn3n2)CC1
< 25	< 25	< 25	< 25	8.47	6.55	< 25	6.9	< 25	100 (≈ 50.9 µg/mL)	< 25	< 25	< 25	< 25	< 25	< 25	7.16	CS(=O)(=O)N1CCN(Cc2nc3c(N4CCOCC4)nc(-c4cnc(N)nc4)c(Cl)n3n2)CC1
